The target in experiment [1] is ATP binding cassette transporter Abc1p (Issatchenkia orientalis) (UniProt Q09GQ4). Nature of the experiment: Inhibition of Candida krusei ABC1 expressed in Saccharomyces cerevisiae isolate ADdelta at 0.24 nM. Particulars: Pichia kudriavzevii.
The target is the same in experiment [2]. The experiment in a line: Inhibition of Candida krusei ABC1 expressed in Saccharomyces cerevisiae isolate ADdelta at 2 nM. Particulars: Pichia kudriavzevii.
Experiment [3] has the same target. Nature of the experiment: Inhibition of Candida krusei ABC1 expressed in Saccharomyces cerevisiae isolate ADdelta at 20 nM. Particulars: Pichia kudriavzevii.
Experiment [4] has the same target. Nature of the experiment: Inhibition of Candida krusei Abc1p expressed in Saccharomyces cerevisiae isolate AD assessed as reduction of itraconazole MIC at 5 ug after 48 hrs by agarose diffusion assay. Particulars: Pichia kudriavzevii.
Experiment [5] shares this target. The experiment in a line: Inhibition of Candida krusei B2399 Abc1p assessed as reduction of itraconazole MIC at 5 ug after 48 hrs by agarose diffusion assay. Particulars: Pichia kudriavzevii.
For experiment [6] the target is unchanged. Nature of the experiment: Inhibition of Candida krusei IF011 Abc1p assessed as reduction of itraconazole MIC at 5 ug after 48 hrs by agarose diffusion assay. Particulars: Pichia kudriavzevii.
For experiment [7], the system named is Pichia kudriavzevii. Nature of the experiment: Increase in ERG11 mRNA expression in Candida krusei B2401 after 60 mins by hot-phenol extraction based Northern blotting. Format: functional, organism-based.
Experiment [8] has as its system Pichia kudriavzevii. The experiment in a line: Increase in ABC1 mRNA expression in Candida krusei B2402 after 60 mins by hot-phenol extraction based Northern blotting. Format: functional, organism-based.
Experiment [9] concerns the target ATP binding cassette transporter Abc1p (Issatchenkia orientalis) (UniProt Q09GQ4). Nature of the experiment: Inhibition of Candida krusei ABC1 expressed in Saccharomyces cerevisiae isolate ADdelta at 16 nM. Particulars: Pichia kudriavzevii. The procedure, abridged:
(§1)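 Agarose disk-diffusion test of S. cerevisiae AD overexpressing C. krusei Abc1p, with the parent AD strain as comparison. Cells were pregrown from YPD overnight into CSM to mid-log at 30°C. They were seeded at OD600 0.008 in CSM with 0.6% agarose, overlaid on CSM agar (pH 7.0). Paper disks carrying set nmol amounts of xenobiotic were applied, and plates were incubated at 30°C for 48 h before reading growth inhibition zones.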

Experiment [10] has the same target. Nature of the experiment: Inhibition of Candida krusei ABC1 expressed in Saccharomyces cerevisiae isolate ADdelta at 12 nM. Particulars: Pichia kudriavzevii. The method in brief:
as §1

For experiment [11] the target is unchanged. The experiment in a line: Inhibition of Candida krusei ABC1 expressed in Saccharomyces cerevisiae isolate ADdelta at 46 nM. Particulars: Pichia kudriavzevii. The method in brief: as §1
The target is the same in experiment [12]. The experiment in a line: Inhibition of Candida krusei ABC1 expressed in Saccharomyces cerevisiae isolate ADdelta at 620 nM. Particulars: Pichia kudriavzevii. The procedure, abridged: as §1

This note sets out measurements from ChEMBL document CHEMBL1649122, “Abc1p is a multidrug efflux transporter that tips the balance in favor of innate azole resistance in Candida krusei” (2009).

Active and inactive are the calls of the source. The calls are words filed in the database; no cut-off is given here.

For the compound `C/C1=C/C(=O)O[C@@H]2C[C@@H](CC[C@H](C)/C=C\C=C\CC1)O[C@@](O)([C@@H]1CSC(=O)N1)C2`, the outcome in experiment [1] was Active.
As for `C/C=C/C/C=C/CCC(=O)[C@H]1O[C@H]1C(N)=O`, in experiment [2], the outcome was Active.
As to `C=C1[C@@H](C)[C@H]2[C@H](Cc3ccccc3)NC(=O)[C@]23[C@H](OC(C)=O)/C=C/[C@@](C)(O)C(=O)[C@@H](C)C/C=C/[C@H]3[C@@H]1O`, the outcome in experiment [3] was Active.
Take `C=CC[C@@H]1/C=C(\C)C[C@H](C)C[C@H](OC)[C@H]2O[C@@](O)(C(=O)C(=O)N3CCCC[C@H]3C(=O)O[C@H](/C(C)=C/[C@@H]3CC[C@@H](O)[C@H](OC)C3)[C@H](C)[C@@H](O)CC1=O)[C@H](C)C[C@@H]2OC`: the outcome in experiment [4], in experiment [5] and in experiment [6] was Active.
Regarding `CC(C)[C@@H](C)/C=C/[C@@H](C)[C@H]1CC[C@H]2C3=CC=C4C[C@@H](O)CC[C@]4(C)[C@H]3CC[C@]12C`, the result in [7] and in experiment [8] was inactive.
As for `CC/N=c1\cc2oc3cc(NCC)c(C)cc3c(-c3ccccc3C(=O)OCC)c-2cc1C`, in experiment [9], the outcome was Active.
For the compound `CC[C@@]1([C@@H]2O[C@@H]([C@H]3O[C@@](O)(CO)[C@H](C)C[C@@H]3C)C[C@@H]2C)CC[C@H]([C@]2(C)CC[C@]3(C[C@H](O)[C@@H](C)[C@@H]([C@@H](C)[C@@H](OC)[C@H](C)C(=O)O)O3)O2)O1`, in experiment [10], the outcome was Active.
`CN(C/C=C/C#CC(C)(C)C)Cc1cccc2ccccc12`: the outcome in experiment [11] was inactive.
As to `CN1CCN(CCCN2c3ccccc3Sc3ccc(C(F)(F)F)cc32)CC1`, the result in experiment [12] was inactive.
